Active and inactive are the calls of the source. The rule behind the calls is not given here.
Assays:
Type in all cases: cell-based
[1] = biological target: T1, Protein cereblon/von Hippel-Lindau disease tumor suppressor (Homo sapiens, UniProt P40337+Q96SW2); test: Protac activity at VHL/CRBN in human HeLa cells assessed as pVHL30 protein abundance at 1 uM after 8 hrs by Western blot analysis relative to DMSO
In short: (§1)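 HeLa cells seeded overnight, then exposed to 1 µM compound (0.1% v/v DMSO final) over a time course. Cells were DPBS-washed and RIPA-lysed with protease inhibitors and benzonase; equal protein was loaded. Immunoblots for CRBN and VHL isoforms were quantified against β-tubulin and reported relative to the averaged 0.1% DMSO vehicle.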

[2] = biological target: T1, Protein cereblon/von Hippel-Lindau disease tumor suppressor; test: Protac activity at VHL/CRBN in human HeLa cells assessed as CRBN protein abundance at 500 nM after 4 hrs by Western blot analysis relative to DMSO
In short: (§2)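 HeLa cells (5 × 10⁵, DMEM + 10% FBS, 37 °C, 5% CO₂, ≤30 passages) seeded overnight, then treated 4 h with compound at single or graded concentrations (0.1% v/v DMSO final). RIPA lysates equalised by Bradford; SDS-PAGE and anti-CRBN/anti-VHL immunoblots; bands normalised to β-tubulin and expressed as % of mean DMSO vehicle. DC₅₀ from fit of band intensity versus log[concentration].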

[3] = biological target: T1, Protein cereblon/von Hippel-Lindau disease tumor suppressor; test: Protac activity at VHL/CRBN in human HeLa cells assessed as pVHL19 protein abundance at 500 nM after 4 hrs by Western blot analysis relative to DMSO; in short: as §2
[4] = biological target: T1, Protein cereblon/von Hippel-Lindau disease tumor suppressor; test: Protac activity at VHL/CRBN in human HeLa cells assessed as pVHL19 protein abundance at 10000 nM after 4 hrs by Western blot analysis relative to DMSO; in short: as §2
[5] = biological target: T1, Protein cereblon/von Hippel-Lindau disease tumor suppressor; test: Protac activity at VHL/CRBN in HEK293 cells assessed as CRBN protein abundance at 500 nM after 4 hrs by Western blot analysis relative to DMSO
In short: (§3)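 HEK293 cells (DMEM, 10% FBS, penicillin/streptomycin, L-glutamine; 37 °C, 5% CO2; ≤30 passages) seeded at 1 × 10⁶ per well overnight, then treated with compound at 0.1% v/v final DMSO. Cells were lysed in RIPA with protease inhibitors and benzonase, then clarified. Equal Bradford-quantified protein was immunoblotted for CRBN/VHL. Bands were normalised to β-tubulin and expressed as % of mean 0.1% DMSO vehicle.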

[6] = biological target: T1, Protein cereblon/von Hippel-Lindau disease tumor suppressor; test: Protac activity at VHL/CRBN in HEK293 cells assessed as pVHL30 protein abundance at 5 nM after 4 hrs by Western blot analysis relative to DMSO; in short: as §3
[7] = biological target: T1, Protein cereblon/von Hippel-Lindau disease tumor suppressor; test: Protac activity at VHL/CRBN in HEK293 cells assessed as pVHL19 protein abundance at 10 nM after 4 hrs by Western blot analysis relative to DMSO; in short: as §3
[8] = biological target: T1, Protein cereblon/von Hippel-Lindau disease tumor suppressor; test: Protac activity at VHL/CRBN in HEK293 cells assessed as pVHL19 protein abundance at 5000 nM after 4 hrs by Western blot analysis relative to DMSO; in short: as §3
[9] = biological target: T1, Protein cereblon/von Hippel-Lindau disease tumor suppressor; test: Protac activity at VHL/CRBN in HEK293 cells assessed as CRBN protein abundance at 5 nM after 4 hrs by Western blot analysis relative to DMSO; in short: as §3
[10] = biological target: T1, Protein cereblon/von Hippel-Lindau disease tumor suppressor; test: Protac activity at VHL/CRBN in HEK293 cells assessed as pVHL19 protein abundance at 1000 nM after 4 hrs by Western blot analysis relative to DMSO; in short: as §3
[11] = biological target: T1, Protein cereblon/von Hippel-Lindau disease tumor suppressor; test: Protac activity at VHL/CRBN in human HeLa cells assessed as CRBN protein abundance at 1 uM after 12 hrs by Western blot analysis relative to DMSO; in short: as §1
[12] = biological target: T1, Protein cereblon/von Hippel-Lindau disease tumor suppressor; test: Protac activity at VHL/CRBN in human HeLa cells assessed as CRBN protein abundance at 10 nM after 4 hrs by Western blot analysis relative to DMSO; in short: as §2
[13] = biological target: T1, Protein cereblon/von Hippel-Lindau disease tumor suppressor; test: Protac activity at VHL/CRBN in HEK293 cells assessed as CRBN protein abundance at 50 nM after 4 hrs by Western blot analysis relative to DMSO; in short: as §3
[14] = biological target: T1, Protein cereblon/von Hippel-Lindau disease tumor suppressor; test: Protac activity at VHL/CRBN in human HeLa cells assessed as CRBN protein abundance at 100 nM after 4 hrs by Western blot analysis relative to DMSO; in short: as §2
[15] = biological target: T1, Protein cereblon/von Hippel-Lindau disease tumor suppressor; test: Protac activity at VHL/CRBN in HEK293 cells assessed as pVHL19 protein abundance at 10000 nM after 4 hrs by Western blot analysis relative to DMSO; in short: as §3
[16] = biological target: T1, Protein cereblon/von Hippel-Lindau disease tumor suppressor; test: Protac activity at VHL/CRBN in HEK293 cells assessed as pVHL19 protein abundance at 1 uM after 12 hrs by Western blot analysis relative to DMSO; in short: as §3
[17] = biological target: T1, Protein cereblon/von Hippel-Lindau disease tumor suppressor; test: Protac activity at VHL/CRBN in HEK293 cells assessed as CRBN protein abundance at 1 uM after 12 hrs by Western blot analysis relative to DMSO; in short: as §3
[18] = biological target: T1, Protein cereblon/von Hippel-Lindau disease tumor suppressor; test: Protac activity at VHL/CRBN in HEK293 cells assessed as CRBN protein abundance at 5000 nM after 4 hrs by Western blot analysis relative to DMSO; in short: as §3
[19] = biological target: T1, Protein cereblon/von Hippel-Lindau disease tumor suppressor; test: Protac activity at VHL/CRBN in human HeLa cells assessed as CRBN protein abundance at 1 uM after 8 hrs by Western blot analysis relative to DMSO; in short: as §1
[20] = biological target: T1, Protein cereblon/von Hippel-Lindau disease tumor suppressor; test: Protac activity at VHL/CRBN in human HeLa cells assessed as pVHL19 protein abundance at 1000 nM after 4 hrs by Western blot analysis relative to DMSO; in short: as §2
[21] = biological target: T1, Protein cereblon/von Hippel-Lindau disease tumor suppressor; test: Protac activity at VHL/CRBN in human HeLa cells assessed as CRBN protein abundance at 10000 nM after 4 hrs by Western blot analysis relative to DMSO; in short: as §2
[22] = biological target: T1, Protein cereblon/von Hippel-Lindau disease tumor suppressor; test: Protac activity at VHL/CRBN in human HeLa cells assessed as pVHL30 protein abundance at 1 uM after 4 hrs by Western blot analysis relative to DMSO; in short: as §1
[23] = biological target: T1, Protein cereblon/von Hippel-Lindau disease tumor suppressor; test: Protac activity at VHL/CRBN in HEK293 cells assessed as CRBN protein abundance at 10 nM after 4 hrs by Western blot analysis relative to DMSO; in short: as §3
[24] = biological target: T1, Protein cereblon/von Hippel-Lindau disease tumor suppressor; test: Protac activity at VHL/CRBN in HEK293 cells assessed as pVHL30 protein abundance at 500 nM after 4 hrs by Western blot analysis relative to DMSO; in short: as §3
[25] = biological target: T1, Protein cereblon/von Hippel-Lindau disease tumor suppressor; test: Protac activity at VHL/CRBN in human HeLa cells assessed as CRBN protein abundance at 5 nM after 4 hrs by Western blot analysis relative to DMSO; in short: as §2
[26] = biological target: T1, Protein cereblon/von Hippel-Lindau disease tumor suppressor; test: Protac activity at VHL/CRBN in HEK293 cells assessed as induction of CRBN degradation
[27] = biological target: T1, Protein cereblon/von Hippel-Lindau disease tumor suppressor; test: Protac activity at VHL/CRBN in HEK293 cells assessed as pVHL19 protein abundance at 100 nM after 4 hrs by Western blot analysis relative to DMSO; in short: as §3
[28] = biological target: T1, Protein cereblon/von Hippel-Lindau disease tumor suppressor; test: Protac activity at VHL/CRBN in human HeLa cells assessed as pVHL30 protein abundance at 10000 nM after 4 hrs by Western blot analysis relative to DMSO; in short: as §2
[29] = biological target: T1, Protein cereblon/von Hippel-Lindau disease tumor suppressor; test: Protac activity at VHL/CRBN in human HeLa cells assessed as pVHL19 protein abundance at 1 uM after 2 hrs by Western blot analysis relative to DMSO; in short: as §1
[30] = biological target: T1, Protein cereblon/von Hippel-Lindau disease tumor suppressor; test: Protac activity at VHL/CRBN in HEK293 cells assessed as CRBN protein abundance at 1 uM after 1 hr by Western blot analysis relative to DMSO; in short: as §3

T1 sequence (P40337 whole entry, looked up, canonical isoform): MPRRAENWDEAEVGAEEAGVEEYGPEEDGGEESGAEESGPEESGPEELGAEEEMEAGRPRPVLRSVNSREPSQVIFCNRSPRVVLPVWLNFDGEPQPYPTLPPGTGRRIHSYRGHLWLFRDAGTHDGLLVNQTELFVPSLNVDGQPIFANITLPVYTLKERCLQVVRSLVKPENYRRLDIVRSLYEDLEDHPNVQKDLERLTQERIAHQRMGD
T1 sequence (Q96SW2 whole entry, looked up, canonical isoform): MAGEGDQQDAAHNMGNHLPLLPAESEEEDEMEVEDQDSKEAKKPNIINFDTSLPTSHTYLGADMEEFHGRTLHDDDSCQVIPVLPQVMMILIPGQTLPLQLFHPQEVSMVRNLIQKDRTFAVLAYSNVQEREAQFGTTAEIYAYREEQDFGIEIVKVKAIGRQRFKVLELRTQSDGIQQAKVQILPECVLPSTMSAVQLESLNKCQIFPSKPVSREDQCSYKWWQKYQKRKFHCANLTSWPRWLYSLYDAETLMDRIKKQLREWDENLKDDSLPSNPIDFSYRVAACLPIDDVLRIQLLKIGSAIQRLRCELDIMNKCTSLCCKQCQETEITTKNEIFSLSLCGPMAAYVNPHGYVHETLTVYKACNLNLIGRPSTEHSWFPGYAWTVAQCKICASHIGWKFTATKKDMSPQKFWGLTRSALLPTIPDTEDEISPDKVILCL

Activity [1]: 116% | Activity [2]: 33% | Activity [3]: 106% | Activity [4]: 124% | Activity [5]: 27% | Activity [6]: 117% | Activity [7]: 110% | Activity [8]: 109% | Activity [9]: 102% | Activity [10]: 119% | Activity [11]: 12% | Activity [12]: 81% | Activity [13]: 91% | Activity [14]: 70% | Activity [15]: 106% | Activity [16]: 102% | Activity [17]: 6% | Activity [18]: 25% | Activity [19]: 15% | Activity [20]: 110% | Activity [21]: 86% | Activity [22]: 103% | Activity [23]: 113% | Activity [24]: 130% | Activity [25]: 85% | Activity [26]: Active | Activity [27]: 111% | Activity [28]: 142% | Activity [29]: 95% | Activity [30]: 14%
SMILES: Cc1ncsc1-c1ccc(CNC(=O)[C@@H]2C[C@@H](O)CN2C(=O)[C@@H](NC(=O)COCCCCCOCCOCCCCCOCC(=O)NCCNc2cccc3c2C(=O)N(C2CCC(=O)NC2=O)C3=O)C(C)(C)C)cc1 (stereo not given in full)

Reference: ChEMBL document CHEMBL4665633, “Cereblon versus VHL: Hijacking E3 ligases against each other using PROTACs” (Bioorg Med Chem, 2019)
